Rev-erbA mod – Rev-erb alpha (human) modulation; Rev-erbα–FITC-DNA binding, fluorescence polarization, 90 min; activity, % at 10 µM; actives 0.79% (n = 370,000);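 active means activity above about 14%, limit read from the data; passing the limit was not always enough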;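 further: 0% = DMSO wells with 35 nM protein and 100% = DMSO wells with 750 nM protein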
rCAG RNA binder – binds r(CAG) RNA repeats; r(CAG) RNA repeat, TO-PRO-1 dye displacement fluorescence; inhibition, % at 3 µM; actives 1.3% (n = 370,000);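 active means inhibition above the plate cutoff, the mean of all test compounds on that plate plus 3 SD, cut at about 35% in these data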;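 further: 0% = DMSO alone and 100% = 100 µM mitoxantrone as full dye displacement; higher means more dye released from RNA so lower well fluorescence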
NR2E3 ag-1 – activates human NR2E3 receptor. CHO-S Gal4-NCOR/VP16-NR2E3 two-hybrid, luciferase. inhibition of corepressor binding, % at 3.98 µM. actives 0.35% (n = 360,000). AID 602229;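 active means inhibition above the mean of all tested compounds plus 3 SD, cut at about 70% in these data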;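 further: 0% = DMSO with NR2E3 transfected cells and 100% = cells lacking NR2E3 construct; higher means lower luciferase signal from less NR2E3 corepressor binding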
Target sequence (Q9Y5X4 whole entry, looked up, the tested form may be a part): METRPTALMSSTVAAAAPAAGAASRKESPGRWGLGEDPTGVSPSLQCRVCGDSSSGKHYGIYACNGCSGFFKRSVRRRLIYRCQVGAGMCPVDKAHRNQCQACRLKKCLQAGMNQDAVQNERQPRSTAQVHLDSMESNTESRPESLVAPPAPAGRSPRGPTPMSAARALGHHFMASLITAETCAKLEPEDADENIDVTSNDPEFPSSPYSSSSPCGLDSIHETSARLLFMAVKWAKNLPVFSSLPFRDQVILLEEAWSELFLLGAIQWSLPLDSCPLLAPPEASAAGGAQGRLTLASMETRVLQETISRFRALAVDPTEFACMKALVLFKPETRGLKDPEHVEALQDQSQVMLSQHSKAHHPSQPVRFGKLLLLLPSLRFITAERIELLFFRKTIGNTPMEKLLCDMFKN
NR2E3 ag-2 – activates human photoreceptor nuclear receptor NR2E3 | Q9Y5X4 | inhibition of corepressor binding, % at 4.78 µM | AID 2300 | GST-NR2E3/biotin-RetCOR TR-FRET, 1536-well | actives 0.12% (n = 320,000);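 active means percent inhibition above the cutoff of mean plus 3 SD of all tested compounds, set per screening campaign, cut at about 20% in these data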;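 further: 0% = DMSO wells and 100% = biotin wells as full block of FRET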
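Material: NR2E3–RetCOR corepressor complex / Incubation: Compound–protein incubation for 5 h at 4 °C / Dosing: compound at 4.8 µM, single dose / Detection: time-resolved FRET / Benchmarks: high control biotin, low control 0.6% DMSO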
PG9 Ab binder – small molecules binding HIV-1 gp120 antibody PG9. TR-FRET gp120-PG9 antibody binding. inhibition, % at 6.7 µM. actives 0.43% (n = 360,000). AID 624416; in the data active means inhibition above about 8.5%
NR2E3 ag confirm – confirmation of human NR2E3 agonists | shares compounds with NR2E3 ag-1 | inhibition, % at 3.98 µM | CHO-S mammalian two-hybrid NR2E3-NCOR, luciferase luminescence | actives 51% (n = 2,300) | AID 624378;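 active means average inhibition above a cutoff equal to the mean inhibition of all tested compounds plus one SD, cut at about 70% in these data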;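 further: 0% = DMSO in NR2E3 cells and 100% = DMSO in cells lacking NR2E3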
GAL4-VP16 luc – reduces GAL4-VP16 reporter signal in NR2E3 counterscreen. actives 29% (n = 2,300). inhibition, % at 3.98 µM. shares compounds with NR2E3 ag-1. CHO-S GAL4-VP16 luciferase reporter, luminescence;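 active means mean inhibition above a cutoff equal to the average over all tested compounds plus one standard deviation, cut at about 70% in these data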;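 further: luciferase from a UAS reporter driven by GAL4-VP16 transactivation; 0% = DMSO with VP16-transfected cells and 100% = DMSO with cells lacking VP16; higher means less reporter light so more repression of VP16 activity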
Starred values were filed as active, the others as inactive; . = no result shown. In the library only some 2.6% were active in any assay of this set; here they are far more common.

SMILES	Rev-erbA mod	rCAG RNA binder	NR2E3 ag-1	NR2E3 ag-2	PG9 Ab binder	NR2E3 ag confirm	GAL4-VP16 luc
CC1CC(C)CN(C(=O)Cc2c(C(=O)O)[nH]c3ccc(Cl)cc23)C1 (stereo not given)	6	19	-9	0	0	.	.
Cc1ccc(NC(=S)NC2CCSc3ccccc32)cc1C (stereo not given)	-2	4	66	1	-2	-8	17
O[C@@H]1[C@@H](O)C=C2CCN3Cc4cc5c(cc4[C@H]1C23)OCO5 (stereo not given in full)	0	3	89*	2	1	92*	85*
CCCCCCCCN1C(=O)[C@@H](CC(=O)NCc2cccc(C(F)(F)F)c2)C[C@@]2(C(=O)OC)C1=C[C@H](C(C)(C)C)O[C@@H]2C	-2	0	.	.	0	.	.
COc1cccc(-c2nc3ccccc3c(=O)o2)c1	-2	4	-69	-2	-4	.	.
Cc1ccc(S(=O)(=O)Nc2cccc3ncccc23)s1	.	.	102*	3	.	53	5
O[C@@H]1CN(CC2CCCCC2)[C@@H](c2ccc(Cl)cc2)C[C@H]1n1cc(-c2ccc(F)cc2)nn1	1	6	1	.	-1	.	.
CS(=O)(=O)N1CCCC(c2nc(-c3ccc(S(=O)(=O)NCc4ccccc4)cc3)no2)C1 (stereo not given)	0	.	50	-2	.	73*	68
Cc1ccc(/C=C2/SC(=S)N(CCCC(=O)Nc3cc([N+](=O)[O-])ccc3O)C2=O)cc1	1	1	22	4	-3	.	.
COc1ccc(CNC(=O)c2sccc2-c2ccccc2)cc1OC	0	9	58	0	0	28	30
On1ccccc1=S	0	3	101*	4	1	-97	4
CC1(C(=O)Nc2cccc(C#N)c2)CCN1C(=O)Cc1ccc(-c2ccccc2)cc1 (stereo not given)	-4	4	91*	.	-1	98*	90*
CCN(CC)S(=O)(=O)c1cccc(NC(=O)Nc2cccc(C(F)(F)F)c2)c1	2	19	75*	-1	-2	65	53
C[C@H]1CN([C@@H](C)CO)C(=O)CCCn2nncc2CO[C@@H]1CN(C)C(=O)c1ccncc1	-1	2	7	.	0	.	.
CC(C(=O)Nc1ccccc1)c1ccc(-c2ccccc2)c(F)c1 (stereo not given)	.	.	74*	-3	.	52	54
O=C(CSc1nc2ccsc2c(=O)n1NC(=O)c1ccccc1)NCc1ccco1	-1	7	-61	1	-1	.	.
Cc1cc(NC2CCCCC2)nc(NCc2ccccc2)n1	-6	6	75*	2	-2	92*	76*
CC(=O)/C(=N/Nc1cccc(Cl)c1)N1CCOCC1	3	-6	64	6	-2	7	-18
CNC(=S)NN=C(C)c1ccc(OC)cc1O	3	4	72*	.	-2	-2	13
Cc1ccc(S(=O)(=O)N2CCCC2)s1	2	-5	-19	0	-1	.	.
COc1cc(C(=C(CC(=O)O)C(=O)O)c2ccc3c(c2)OCO3)cc(OC)c1OC	-3	0	-1	.	1	.	.
CC(=O)c1c(C)[nH]c(C(=O)OCCCCN2C(=O)c3ccccc3C2=O)c1C	-6	-6	89*	0	0	96*	88*
COc1cc(NS(=O)(=O)c2ccc(NC(C)=O)cc2)nc(OC)n1	-4	0	-9	-7	-3	.	.
Cc1cccc(N2CCN(C(=O)c3ccc4c(=O)[nH]c5c(C(=O)NC6CCCC6)sc(=S)n5c4c3)CC2)c1C	5	10	.	.	-2	.	.
CCCNc1ncc2c(=O)[nH][nH]c(=O)c2n1	1	2	-7	.	-1	.	.
SMILES	Rev-erbA mod	rCAG RNA binder	NR2E3 ag-1	NR2E3 ag-2	PG9 Ab binder	NR2E3 ag confirm	GAL4-VP16 luc
COc1ccccc1NS(=O)(=O)c1ccc(NC(=O)c2ccncc2)cc1	-2	3	0	-2	0	.	.
CN1CCN(c2ccc(-c3cc(NC=O)c4ncc(-c5ccccc5)n4c3)cc2)CC1	-1	12	-38	.	-1	.	.
CN(c1ccccc1)S(=O)(=O)c1ccc(Cl)c(C(=O)Nc2ccncc2)c1	-2	-1	76*	-2	-1	69	56
CC(C)c1ccc(CC(=O)N2CCC2(C)C(=O)Nc2cccc(C#N)c2)cc1 (stereo not given)	0	-1	52	.	0	17	30
CCc1ccccc1NC(=O)CSc1ccsc1[N+](=O)[O-]	-8	4	15	7	0	.	.
CC(=NNC(=S)N1CCCC1)c1ccccn1	5	3	86*	.	-1	-2	8
COc1ccc(NC(=O)C2Cc3c(-c4ccccc4)ccnc3O2)cc1OC (stereo not given)	.	.	78*	.	.	80*	71*
C=C1[C@@H](O)[C@H](CC(C)C)N(Cc2ccccc2Br)S1(=O)=O	-3	0	12	.	0	.	.
Cc1ccc(F)c(CNC(=O)C2(C)CCCN2C(=O)C(C)C)c1F (stereo not given)	9	-1	4	.	0	.	.
COc1ccc(-c2coc3c(C(=O)NCC4CCOCC4)cccc23)c(C)c1	5	0	71*	.	0	60	51
CNc1sc(C(=O)c2cccs2)c(N)c1-c1nc2ccccc2s1	4	31	51	7	0	-16	-40
CCc1cc2c(=O)c(-c3nc4ccccc4n3C)c(COCC(=O)O)oc2cc1O	1	5	3	-1	0	.	.
c1ccc(CC2CCN(c3ncnc4sccc34)CC2)cc1	0	-2	80*	.	0	97*	83*
CC1OC(CC(=O)O)CC2=C1C(=O)c1c(O)cccc1C2=O (stereo not given)	-2	12	101*	.	13*	101*	99*
O=C(CN1C(=O)c2ccccc2S1(=O)=O)c1ccc2c(c1)OCCCO2	4	-4	97*	0	0	94*	89*
Cc1ccc(-n2nc3c(=O)n(CC(=O)NC(C)CCc4ccccc4)nc(C)c3c2C)cc1 (stereo not given)	.	.	55	1	.	52	65
Cc1ccc(/C=C/C(=O)c2c(C)cc(C)[nH]c2=O)cc1	-6	.	49	4	.	45	29
CC(=O)c1ccc(N2CCN(S(=O)(=O)c3ccc4c(c3)CC(C)N4C(C)=O)CC2)cc1 (stereo not given)	-5	1	70*	-1	-2	92*	73*
COc1ccc(OC)c(Nc2nc(-c3cccs3)cs2)c1	-5	18	-7	0	-1	.	.
C(=NN1CCCCCC1)c1ccc2ccccc2n1	-4	6	95*	.	-2	86*	68
